# Measured values from different studies.
# Lines come from different studies, so protocols differ.
# Target: Focal adhesion kinase 1 (PTK2, Homo sapiens, UniProt Q05397)
Compound,effect on,action,technique,concentration,measurement,result
Nc1ncc(-c2nc(N3CCOCC3)nc(N3CCOCC3)n2)c(C(F)F)n1,binding,,competition with immobilised ligand,10 µM,remaining binding,100%
Cc1nn(C)cc1-c1nc2c(N3CCN(Cc4ccc(Cl)cc4)CC3)c(Cl)cnc2[nH]1,binding,,competition with immobilised ligand,1 µM,remaining binding,95%
C#Cc1n[nH]c2c(-c3cn(C(C)c4ccccn4)c(=O)[nH]c3=O)cc(F)cc12 (stereo not shown),enzyme activity,inhibitor,,1 µM,inhibition,5.6%
Cn1cc(-c2cccc(N3CCc4c(sc5c4CC(C)(C)C5)C3=O)c2CO)cc(Nc2ccncn2)c1=O,enzyme activity,inhibitor,,1 µM,inhibition,3%
Cn1cncc1[C@](O)(COc1ccc(C#N)cc1-c1ccc(OC(F)(F)F)cc1)c1ccc(C#N)cc1,cell-free assay,,competition with immobilised ligand,1 µM,remaining binding,77%
Cn1cc(-c2cc(F)cc(N3CCn4c(cc5c4CCCC5)C3=O)c2CO)cc(Nc2ccc(N3CCN(C4COC4)CC3)cn2)c1=O,enzyme activity,inhibitor,,0.1 µM,inhibition,18%
O=c1[nH]c2ccccc2n1C1CCN(Cc2ccc(-c3[nH]c4cc5ncnc5cc4nc3-c3ccccc3)cc2)CC1,cell-free assay,,,0.5 µM,remaining signal,108%
COc1ncccc1-c1cnn2ccc(N3CCN(C(=O)OC(C)C)CC3)nc12,binding,,competition with immobilised ligand,1 µM,remaining binding,97%
N#CC1(c2ccccn2)CCN(Cc2cc(C(=O)O)c(=O)n3ccccc23)CC1,cell-free assay,,competition with immobilised ligand,1 µM,remaining binding,100%
CC(C)(C)c1cc(C=C(C#N)C#N)cc(Br)c1O,enzyme activity,inhibitor,,0.5 µM,remaining activity,107%
